The values that follow come from ChEMBL document CHEMBL4513216, “Probing the Open Global Health Chemical Diversity Library for Multistage-Active Starting Points for Next-Generation Antimalarials” (ACS Infect Dis, 2020).

The series in a line: Toxicity liver stage against HepG2, at 10uM. As to conditions: human, HepG2-A16-CD81EGFP cells; read-out: INHIBITION
On the set-up: test concentration 10 uM, cell line HepG2-A16-CD81EGFP. It counts as cell-based. In a few lines:
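Uninfected HepG2-A16-CD81EGFP cells, 3 × 10^3 per well, 1536-well, plated on prespotted compound at 10 μM final, parasite-free screening media added to match infected plates; puromycin 10 μM positive, DMSO 0.5% negative; run in parallel with 48 h PbLuc assay at 37 °C, 5% CO2; viability by CellTiter-Glo luminescence, normalized to controls.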

With `O=c1[nH]c(NCc2cccc(-c3ccccc3)c2)nc2c1CCNC2`, the cytotoxicity at 10 µM came out at 3.3%. Then `CC(C(N)=O)N1CCN(c2ncc(Br)cn2)CC1` (stereo not given), with 3.23%; and `CC(C)CCNC(=O)c1sccc1N(C)S(=O)(=O)c1ccccc1`, with 9.33%. With `CC(C)=CCCC1(C)C=Cc2c(cc(C)n(CC(=O)O)c2=O)O1` (stereo not given) the figure was -2.72%; with `Cc1nnc(SC2CCN(c3sccc3C#N)C2=O)s1` (stereo not given), -7.22%. Then `Cc1cnc(C(=O)N2C[C@H]3CN(Cc4cccnc4)C[C@H]3C2)cn1`, with 2.4%.

On to `O=C(NCc1nc(C2CCCCC2)no1)C1CC(=O)N(C2CCCC2)C1` (stereo not given), for which the cytotoxicity at 10 µM was 0.761%. In the case of `N#Cc1cccc(CN2CCN(C(=O)C3CCC3)[C@@H]3CS(=O)(=O)C[C@@H]32)c1`, the cytotoxicity at 10 µM is -3.49%. Turning to `CCc1ccc(C(=O)NC2CCCN(c3ccn(C)n3)C2=O)o1` (stereo not given), the cytotoxicity at 10 µM was -2.43%. As for `COc1cc(C(=O)NS(=O)(=O)c2cncc(Br)c2)ccc1C`, the cytotoxicity at 10 µM is -2.45%. With `Cc1cnn(CC2CCCN2c2ncnc3c2CCC3)c1` (stereo not given) the figure was 7.84%; with `CCc1nc(C)c([C@H]2CN(C)C[C@@H]2C(=O)Nc2ccc(OC)nc2)[nH]1`, -3.59%; with `CC(C)CS(=O)(=O)CCNc1ncccn1`, -2.43%. For `O=C(CCSC1CCc2ccccc2NC1=O)NCCCO` (stereo not given), the cytotoxicity at 10 µM is -5.65%.

In the case of `Cc1cc(-n2c(C)cn(CN(C)C3CCS(=O)(=O)C3)c2=O)no1` (stereo not given), the cytotoxicity at 10 µM is -0.872%. Then `COc1cc(OC)cc(C(=O)N2CCOCC2c2[nH]ncc2C)c1` (stereo not given), with 7.83%. Then `N#Cc1cccc(C(=O)N2CCn3c(Cn4cncn4)cnc3C2)c1`, with 7.42%; and `Cc1ncnc2c1CCN(c1ccccn1)CC2`, with -157%; and `CNc1ncccc1CN1CCCCC1c1cc(C)n2ccnc2n1` (stereo not given), with -2.17%. Then `Cc1cccc(OCCC(=O)N(C)CCC#N)c1C`, with 0.666%.

In the case of `COCc1nn(C)c2c1CCN(Cc1cnn(C)c1)C2`, the cytotoxicity at 10 µM is -4.37%. With `CC(C)NC(=O)CCNC(=O)c1c(Br)c2ccccc2n1C`, the cytotoxicity at 10 µM worked out at 8.59%. On to `Cc1ncsc1C(=O)NCc1cc2n(n1)CCN(C(=O)N(C)C)C2`, for which the cytotoxicity at 10 µM is -5.62%. Then `Cc1cnn(CC2CCCCN2C(=O)c2ccc3nncn3c2)c1` (stereo not given), with -8.66%. Consider `Cc1cnn(C2CCCN(C(=O)c3ccc(N4CCCC4)nn3)C2)c1` (stereo not given), for which the cytotoxicity at 10 µM is -2.38%. With `Cc1nn(C)cc1CN1CCc2nc(-c3cccnc3)nc(O)c2C1` the figure was 22.5%; with `NC(=O)Nc1cccc(Oc2ccccn2)c1`, 4.39%.

In the case of `COc1ccccc1CNCCc1cccc(C(N)=O)c1`, the cytotoxicity at 10 µM came to 3.65%. With `Cc1ccn(CCNc2ncnc3c2CCN(Cc2ncc[nH]2)CC3)n1` the figure was -1.47%.

For `COCCOCC(C)NC(=O)COc1nn(C)c2nc(C)cc(C)c12` (stereo not given), the cytotoxicity at 10 µM is -3.85%.

As for `O=C1CO[C@@H]2CN(CC3CC3)C[C@H]2N1Cc1cccc(F)c1`, the cytotoxicity at 10 µM was -69.9%. Then `CCC(C(=O)NC1(CN2CCOCC2)CCCC1)n1cccn1` (stereo not given), with 4.52%. Then `O=C1NC[C@H]2CN(Cc3ccnc4ccccc34)CCN12`, with -3.66%. For the compound `CS(=O)(=O)c1ccc(OCCNCc2cccc(O)c2)cc1`, the cytotoxicity at 10 µM is 2.21%. With `Cc1n[nH]c(C)c1CCCN(C)c1cc(N(C)C)ncn1` the figure was -3.37%; with `Cc1ccccc1C(=O)N1C[C@@H]2COC[C@]2(COCc2cccnc2)C1`, 4.44%; with `CC(C)c1cc(C(=O)N2C[C@@H]3CC[C@H]2CN(Cc2ccccn2)C3)no1`, 2.46%. With `Cc1noc(-c2ccc(N(C)Cc3cccnc3)nc2)n1`, the cytotoxicity at 10 µM was -1.24%.

For the compound `Cc1c(C(=O)NCC2CCCO2)nnn1-c1cccc2c1CCN(C)C2` (stereo not given), the cytotoxicity at 10 µM was 1.96%.

For the compound `CC(C)CC(=O)Nc1ccc2c(c1)ncn2CC(=O)NCCN(C)C`, the cytotoxicity at 10 µM is -7.58%.

Take `CNC(=O)c1nc(CN2CCOC(C(F)(F)F)C2)no1` (stereo not given): the cytotoxicity at 10 µM was -2.08%. Then `O=C1C[C@H]2[C@@H](CCN2Cc2ccccn2)N1Cc1cccnc1`, with 4.88%; and `O=C1CCc2cc(C(=O)NCc3ccc(Cl)s3)ccc2N1`, with 3.65%; and `CCC1(CC)C(=O)NC(=O)N=C1Nc1ccc(C)cc1`, with -6.34%.

On to `Cc1cc(C(=O)N2CCCC2)ccc1NCC(=O)N1CCOCC1`, for which the cytotoxicity at 10 µM was -5%. Then `CC(=O)N1N=C(c2ccccc2)OC1C(=O)NCC(=O)OC(C)(C)C` (stereo not given), with -0.376%; and `COc1ccc(Cl)cc1NC(=O)CNc1ccn(CC(N)=O)n1`, with 13.6%. With `COc1ccc(Cl)cc1-c1cc(NC(=O)C2CNC(=O)N2)[nH]n1` (stereo not given) the figure was -1.12%; with `CN1CC(c2ccccc2)CC2(CCN(CC(=O)N(C)C)CC2)C1` (stereo not given), -12.5%. Take `Cc1occc1C(=O)N1CCCN(Cc2ncc(Cl)n2C)CC1`: the cytotoxicity at 10 µM was -1.25%. On to `CN1CCN(C(=O)c2nc3c(o2)CN(C(=O)c2cccnc2)C3)CC1`, for which the cytotoxicity at 10 µM was -7.06%. Then `COCCN(CCOC)C(=O)c1cnn(C)c1-n1c(C)ccc1C`, with -144%; and `Cc1nc(C)n(CC2CCCN2CCC(=O)N2CCCCC2)n1` (stereo not given), with -2.67%; and `O=C(CCn1cncn1)NC1CCc2nccn2C1` (stereo not given), with -4.39%. Then `Cn1cc(C(=O)Nc2cccc(F)c2)ccc1=O`, with -9.66%.

On to `Cc1cc(CNc2cccc(Cl)c2C)no1`, for which the cytotoxicity at 10 µM is -2.4%. Then `CC(=O)NCC1CCC2(CCN(c3nccc(C4CCCC4)n3)CC2)O1` (stereo not given), with -4.43%; and `CN(C)S(=O)(=O)Nc1ccc(-n2nncc2C(F)(F)F)cc1`, with -2.64%.

In the case of `COCCN(C)C[C@@H]1CN(C(=O)c2c(F)ccc(OC)c2F)C[C@@H]1CO`, the cytotoxicity at 10 µM was determined as 0.45%.

As for `O=C(CNC1CCc2ncnn2C1)N(Cc1cccs1)C1CC1` (stereo not given), the cytotoxicity at 10 µM is -3.09%. Then `O=C(CN1CCOCC1)Nc1ccc(C(F)(F)F)cc1Cl`, with 4.72%; and `CC(=O)NC(Cc1c[nH]c2cc(F)ccc12)C(=O)Nc1nonc1C` (stereo not given), with -9.93%.

In the case of `CC(=O)N1CCC(c2nnc3ccc(C(=O)NC(C)C)cn23)C1` (stereo not given), the cytotoxicity at 10 µM was 6.37%. As for `COCC(=O)NCc1cc(=O)n2c(n1)CN(CC1CCOC1)CCC2` (stereo not given), the cytotoxicity at 10 µM was 1.47%. Then `CC(SCc1cc(Br)cc2cccnc12)C(N)=O` (stereo not given), with 11.7%; and `O=C(NCCCN1CCOCC1)c1cc(-c2ccc3c(c2)CCO3)n[nH]1`, with -3.73%; and `Cc1ccc(-c2nc(CN3CCn4c(nnc4C4CC4)C3)co2)c(C)c1`, with -24.7%. In the case of `Cn1cc(-c2ncc(C(=O)NCCCn3ccccc3=O)s2)cn1`, the cytotoxicity at 10 µM came out at 4.13%. Then `CC(=O)N1CCC[C@@H](NCc2cccc(F)c2)[C@@H]1c1ccc(C)s1`, with -24.2%.

As to `CC(C)N(C)S(=O)(=O)c1ccc2c(c1)CCN(C(=O)c1cnccn1)C2`, the cytotoxicity at 10 µM was -6.17%. For the compound `Cc1nc2ccccn2c1CN1C[C@@H](CN(C)C)[C@@H](CO)C1`, the cytotoxicity at 10 µM turned out to be 0.743%.

As for `O=C(C1CCCO1)N1CCC2(CC1)COCCN2CC1CC1` (stereo not given), the cytotoxicity at 10 µM came out at 2.79%. Take `CN(C)S(=O)(=O)N1CCC(OCCCc2ccccc2)C1` (stereo not given): the cytotoxicity at 10 µM is 0.696%. For the compound `c1ccc(C2CCCN2Cc2nc(-c3cnccn3)no2)nc1` (stereo not given), the cytotoxicity at 10 µM was -0.5%. As to `O=c1oc(-c2ccc(F)cc2)nn1CCS(=O)(=O)c1ccccc1`, the cytotoxicity at 10 µM was -0.924%. With `O=C1CC2(CCN(C(=O)C3CCCCC3)C2)Nc2ccccc2N1` (stereo not given) the figure was 9.13%.

For `Cc1ccc(-c2nc(CNS(=O)(=O)N(C)C)[nH]c2-c2ccccn2)cc1`, the cytotoxicity at 10 µM is -0.678%. With `CC(C)CN1C(=O)CC[C@H]2CN(C(=O)Cn3ccc(=O)cc3)CC[C@H]21` the figure was 0.582%. Regarding `CNS(=O)(=O)Cc1cccc(CNc2ccc(Cl)cn2)c1`, the cytotoxicity at 10 µM was -5.71%. On to `Cn1nnc2c1CCN(Cc1ccccc1)C2COCC1CC1` (stereo not given), for which the cytotoxicity at 10 µM turned out to be 3.24%. With `CCc1nc(C2CCCN2C(=O)c2ccc(N3CCCC3)nn2)no1` (stereo not given), the cytotoxicity at 10 µM was -3.27%. As for `Cc1nnc(C(C)N2CCN(Cc3ccc(C(F)(F)F)cc3)CC2)o1` (stereo not given), the cytotoxicity at 10 µM worked out at 8.15%. In the case of `CCOCc1nc(N2CCCC2)sc1C(=O)NCc1ccco1`, the cytotoxicity at 10 µM is -1.89%. With `Cc1c(C(=O)N2CCC2(C)C)nnn1-c1cccc2cnccc12` the figure was -2.15%. Regarding `O=C(NCCc1cccnc1)N1CCCC1c1ccsc1` (stereo not given), the cytotoxicity at 10 µM is -6.82%. With `CC(C)Cn1cncc1Cn1cccc(C(F)(F)F)c1=O`, the cytotoxicity at 10 µM is -10.2%. With `O=C(c1c[nH]c(=O)c(Cl)c1)N1C[C@H]2CC[C@@H](C1)N(CC1CCC1)C2` the figure was -153%; with `CC(Cc1cn(CCc2nnn[nH]2)nn1)c1ccccc1` (stereo not given), 3.78%; with `O=C(NC1CCCC1)c1nc2c(o1)CN(CCO)C2`, 13.2%. In the case of `CC1CCCN(C(=O)c2occc2COc2cccc(C#N)c2)C1` (stereo not given), the cytotoxicity at 10 µM was 4.57%. With `O=C(c1cnn(-c2ccccc2F)c1)N1CCN(CCO)CC1`, the cytotoxicity at 10 µM is -8.18%. As for `CN(Cc1ccco1)[C@@H]1CN(Cc2ccncc2)C[C@@H]2CCCO[C@@H]21`, the cytotoxicity at 10 µM was determined as 0.361%.

As for `CC1CCCCN1CCN(C)C(=O)c1cc(CN2CCC(O)CC2)on1` (stereo not given), the cytotoxicity at 10 µM amounted to 1.14%.

With `Oc1cccc(CN2C[C@@H]3CC[C@H]2CN(Cc2cccnc2)C3)c1`, the cytotoxicity at 10 µM is -121%. For `CC(Cn1ccnc1)NC(=O)NCCNC(=O)C(C)C` (stereo not given), the cytotoxicity at 10 µM is -3.51%.
